ChEMBL document CHEMBL1125150, “Arabinofuranosylpyrrolo[2,3-d]pyrimidines as potential agents for human cytomegalovirus infections” (J Med Chem, 1990)

Experiments:
[1] = Tested in vitro for cytotoxicity against the monkey kidney cells (BSC-1 cells).; format: functional, cell-based; settings: Cercopithecidae
In short: (§1)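 Uninfected HFF or BSC-1 cells in the plaque-reduction plates were scored visually at 35- and 60-fold magnification on a 0 to 4+ scale on the staining day. IC50 was taken by regression against log concentration.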

[2] = system: HFF; experiment: Tested in vitro for cytotoxicity against the normal human diploid cells (HFF cells).; format: functional, cell-based; in short: as §1
[3] = system: Human alphaherpesvirus 1; experiment: Tested in vitro for antiviral activity against HSV-1 in plaque reduction assay.; format: functional, organism-based
In short: (§2)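 Plaque reduction used HSV-1 strain S-148 on BSC-1 (African green monkey kidney) monolayers. The inoculum held about 100 PFU, and compounds were dissolved in the overlay medium. IC50 was regressed from percent inhibition against log concentration. Acyclovir or ganciclovir positive controls were run, with sets rejected if the control deviated >1.5 SD from its mean.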

[4] = system: Human betaherpesvirus 5; experiment: Tested in vitro for antiviral activity against human cytomegalovirus (HCMV) in plaque reduction assay.; format: functional, organism-based
In short: (§3)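 HCMV Towne strain (plaque-purified P0) was used on HFF monolayers. The inoculum held about 50 PFU, and compounds were dissolved in the overlay medium. Plaques were enumerated. IC50 came from linear regression of percent inhibition against log concentration. Acyclovir or ganciclovir served as positive control, and a set was rejected if the control deviated >1.5 SD from its mean.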

[5] = system: L1210; experiment: Tested in vitro for antiproliferative activity against growth rate of L1210 cells.(delayed growth inhibition); format: functional, Mus musculus; parameters: concentration or dose not given beside the values
In short: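 L1210 cells were grown in static suspension in Fischer's medium with drug for 4 days. Growth rate was the control-to-treated ratio of population doubling times. For delayed inhibition it was taken over 48–96 h, when control doubling time averaged 22 h. IC50 is the concentration halving growth rate relative to control.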

[6] = Tested in vitro for cytotoxicity against the human neoplastic cell line (KB cells).; format: functional, cell-based
In short: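 KB cells were grown in MEM(H) with 10% calf serum. Incorporation of radiolabelled precursors into DNA, RNA and protein was measured. Separate IC50s came from regression against log concentration and the three were averaged. Values are averages of two to five experiments.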

[7] = system: L1210; experiment: Tested in vitro for antiproliferative activity against growth rate of L1210 cells.; format: functional, Mus musculus
In short: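 L1210 cells were grown in static suspension in Fischer's medium with a range of compound concentrations, and growth rate was followed over 4 days. Growth rate was the control-to-treated ratio of population doubling times. It was scored separately for 0–48 h and 48–96 h, and the lower value was kept. IC50 was the concentration giving 50% of the control growth rate.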

[8] = system: Human alphaherpesvirus 2; experiment: Tested for activity against the human foreskin fibroblasts herpes simplex virus-2 (HSV-2) cell lines; format: functional, organism-based
In short: (§4)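 Plaque reduction used HSV-2 (MS strain) in HFF cells and HSV-1 (E-377 strain) in primary rabbit kidney cells. Monolayers got 20–50 PFU for 1 h at 37 °C, then an agarose overlay holding serial 5-fold drug dilutions in MEM(E). Neutral red staining on day 3 preceded plaque counts against untreated controls. Values average two or more experiments.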

[9] = system: Human betaherpesvirus 5; experiment: Tested in vitro for antiviral activity against human cytomegalovirus (HCMV) in yield reduction assay.; format: functional
[10] = system: Human alphaherpesvirus 1; experiment: Tested for activity against the monkey kidney herpes simplex virus-1 (HSV-1) cell lines; format: functional, organism-based; in short: as §2
[11] = system: Human alphaherpesvirus 1; experiment: Tested for activity against the rabbit kidney herpes simplex virus-1 (HSV-1) cell lines; format: functional, organism-based; in short: as §4
[12] = system: Human alphaherpesvirus 1; experiment: Tested for visual cytotoxicity against monkey kidney herpes simplex virus-1 (HSV-1) cell lines; format: functional, organism-based; in short: as §1
[13] = system: Human alphaherpesvirus 1; experiment: Tested for visual cytotoxicity against rabbit kidney herpes simplex virus-1 (HSV-1) cell lines; format: functional, organism-based
[14] = system: Human betaherpesvirus 5; experiment: Tested for activity against human cytomegalovirus (HCMV) in human foreskin fibroblasts cell lines using plaque assay; format: functional, organism-based; settings: Human betaherpesvirus 5, Fibroblast; in short: as §3
[15] = system: Human betaherpesvirus 5; experiment: Tested for visual cytotoxicity against the human cytomegalovirus (HCMV) cell lines in human foreskin fibroblasts; format: functional, organism-based; in short: as §1
[16] = system: Mus musculus; experiment: Tested for effect on the mortality of mice inoculated with MCMV at 16.7 mg/kg at 24 hr; format: functional
In short: (§5)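 Female Swiss Webster mice, 3 weeks old, were infected ip with 2 × 10⁵ PFU of MCMV Smith strain. Groups of 15 received drug ip twice daily for 5 days, starting at the stated hour after inoculation. Mice were watched daily for 21 days, and final mortality and mean day of death were scored. Fisher exact test (mortality) and Mann-Whitney U test (mean day of death) were used against placebo. Uninfected drug-toxicity controls were 10 mice.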

[17] = system: Mus musculus; experiment: Tested for effect on the mortality of mice inoculated with MCMV at 16.7 mg/kg at 48 hr; format: functional; in short: as §5
[18] = system: Mus musculus; experiment: Tested for effect on the mortality of mice inoculated with MCMV at 5.6 mg/kg at 12 hr; format: functional; in short: as §5
[19] = system: Mus musculus; experiment: Tested for effect on the mortality of mice inoculated with MCMV at 5.6 mg/kg at 24 hr; format: functional; in short: as §5
[20] = system: Mus musculus; experiment: Tested for effect on the mortality of mice inoculated with MCMV at 5.6 mg/kg at 48 hr; format: functional; in short: as §5
[21] = system: Mus musculus; experiment: Tested for effect on the mortality of mice inoculated with MCMV at 50 mg/kg at 12 hr; format: functional; in short: as §5
[22] = system: Mus musculus; experiment: Tested for effect on the mortality of mice inoculated with MCMV at 50 mg/kg at 24 hr; format: functional; in short: as §5
[23] = system: Mus musculus; experiment: Tested for effect on the mortality of mice inoculated with MCMV at 50 mg/kg at 48 hr; format: functional; in short: as §5
[24] = system: Murid betaherpesvirus 1; experiment: Tested for activity against mouse cytomegalovirus (MCMV) in mouse embryo fibroblasts using plaque assay; format: functional, organism-based
In short: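 MCMV Smith strain was plated on primary mouse embryo fibroblasts at 20–50 PFU per monolayer, with 1 h at 37 °C. Serial 5-fold drug dilutions in twice-concentrated MEM(E) were mixed with 1% agarose as overlay. A further drug-free overlay was added on day 4. Cultures were stained with neutral red on day 7 and plaques counted against untreated controls. Values average two or more experiments.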

[25] = system: Murid betaherpesvirus 1; experiment: Tested for visual cytotoxicity against the mouse cytomegalovirus (MCMV) in mouse embryo fibroblasts; format: functional, organism-based
[26] = system: Human alphaherpesvirus 2; experiment: Tested for visual cytotoxicity against the human foreskin fibroblasts herpes simplex virus-2 (HSV-2) cell lines; format: functional, organism-based
[27] = system: Mus musculus; experiment: Tested for effect on the mortality of mice inoculated with MCMV at 16.7 mg/kg at 12 hr; format: functional; in short: as §5
[28] = system: Human alphaherpesvirus 1; experiment: Tested in vitro for antiviral activity against HSV-1 in yield reduction assay.; format: functional
[29] = Human betaherpesvirus 5, read-out: IC90

With NC(=O)c1cn([C@@H]2O[C@H](CO)[C@@H](O)[C@@H]2Cl)c2ncnc(N)c12 the IC50 [1] was over 100 µM, the IC50 [2] was over 100 µM and the IC50 [3] was over 100 µM. The IC50 [4] was over 100 µM and the Control [5] was 73%.

In the case of NC(=O)c1cn([C@@H]2O[C@H](CO)[C@@H](O)[C@@H]2N)c2ncnc(N)c12, the IC50 [1] is reported as over 100 µM, the IC50 [2] is reported as over 100 µM and the IC50 [3] is reported as over 100 µM. For the same molecule, the IC50 [4] was over 100 µM, the IC50 [6] was over 100 µM and the Control [5] was 46%.

Work on NC(=O)c1cn([C@@H]2O[C@H](CO)[C@@H](O)[C@@H]2I)c2ncnc(N)c12 yielded an IC50 [1] of over 100 µM, an IC50 [2] of 100 µM and an IC50 [3] of over 100 µM. The IC50 [4] was over 100 µM and the Control [5] was 38%.

Work on NC(=O)c1cn([C@@H]2O[C@H](CO)[C@@H](O)[C@@H]2Br)c2ncnc(N)c12 yielded an IC50 [1] of over 100 µM, an IC50 [2] of over 100 µM and an IC50 [3] of over 100 µM. It also gave an IC50 [4] of over 100 µM and a Control [7] of 92%.

Molecule N#Cc1cn([C@@H]2O[C@H](CO)[C@@H](O)[C@@H]2N)c2ncnc(N)c12 has an IC50 [1] of over 100 µM, an IC50 [8] of 114 µM and an IC50 [2] of over 100 µM. For the same molecule, the IC90 [9, 29] was 110 µM, the IC50 [10] was over 100 µM and the IC50 [11] was 117 µM. The IC50 [12] was over 100 µM, the IC50 [13] was 350 µM and the IC50 [3] was over 100 µM. The IC50 [14] was 14 µM, the IC50 [15] was over 100 µM and the IC50 [4] was 14 µM. For the same molecule, the IC50 [6] was 105 µM, the Control [5] was 48% and the MDD [16] was 4.7 mean day of death. For the same molecule, the mortality at 16.7 mg/kg [16] was 100%, the MDD [17] was 4.6 mean day of death and the mortality at 16.7 mg/kg [17] was 100%. For the same molecule, the MDD [18] was 4.5 mean day of death, the mortality at 5.6 mg/kg [18] was 100% and the MDD [19] was 4.6 mean day of death. The mortality at 5.6 mg/kg [19] was 93%, the MDD [20] was 5.6 mean day of death and the mortality at 5.6 mg/kg [20] was 100%. The MDD [21] was 4.1 mean day of death, the mortality at 50 mg/kg [21] was 73% and the MDD [22] was 4.4 mean day of death. The mortality at 50 mg/kg [22] was 100%, the MDD [23] was 4.9 mean day of death and the mortality at 50 mg/kg [23] was 87%. The IC50 [24] was 13 µM, the IC50 [25] was over 350 µM and the IC50 [26] was 350 µM. The MDD [27] was 4.6 mean day of death and the mortality at 16.7 mg/kg [27] was 93%.

For N#Cc1cn([C@@H]2O[C@H](CO)[C@@H](O)[C@@H]2Cl)c2ncnc(N)c12, the IC50 [1] was over 100 µM, the IC50 [2] was 140 µM and the IC90 [9, 29] was 75 µM. It also gave an IC50 [3] of over 100 µM, an IC50 [4] of 21 µM and a Control [5] of 24%.

For N#Cc1cn([C@@H]2O[C@H](CO)[C@@H](O)[C@@H]2I)c2ncnc(N)c12, the IC50 [1] was over 100 µM, the IC50 [2] was 100 µM and the IC90 [9, 29] was 20 µM. The IC50 [3] was over 100 µM, the IC50 [4] was 40 µM and the Control [5] was 24%.

With [N-]=[N+]=N[C@H]1[C@H](O)[C@@H](CO)O[C@H]1n1cc(C(N)=O)c2c(N)ncnc21 the IC50 [1] was over 100 µM, the IC50 [2] was 66 µM and the IC90 [9, 29] was 100 µM. For the same molecule, the IC50 [3] was over 100 µM, the IC50 [4] was 28 µM and the IC50 [6] was 179 µM. For the same molecule, the Control [5] was 12%.

N#Cc1cn([C@@H]2O[C@H](CO)[C@@H](O)[C@@H]2N=[N+]=[N-])c2ncnc(N)c12 showed an IC50 [1] of over 100 µM, an IC50 [2] of 55 µM and an IC90 [9, 29] of 37 µM. For the same molecule, the IC50 [3] was over 100 µM, the IC50 [4] was 34 µM and the IC50 [6] was 151 µM. For the same molecule, the Control [5] was 14%.

N#Cc1cn([C@@H]2O[C@H](CO)[C@@H](O)[C@@H]2Br)c2ncnc(N)c12 gave an IC50 [1] of over 100 µM, an IC50 [2] of 181 µM and an IC90 [9, 29] of 90 µM. The IC50 [3] was over 100 µM, the IC50 [4] was 162 µM and the Control [5] was 16%.

In the case of Nc1nc2c(ncn2COCCO)c(=O)[nH]1 [ACYCLOVIR], the IC50 [1] is reported as over 100 µM, the IC50 [2] is reported as over 100 µM and the IC90 [9, 29] is reported as 90 µM. The IC90 [28] was 7 µM and the IC50 [6] was over 100 µM.

In the case of Nc1nc2c(ncn2COC(CO)CO)c(=O)[nH]1 [GANCICLOVIR], the IC50 [1] is reported as over 100 µM, the IC50 [2] is reported as over 100 µM and the IC90 [9] is reported as 1.8 µM. The IC90 [28] was 1.2 µM, the IC50 [4] was 9.2 µM and the IC50 [6] was over 100 µM.
